Apaf1 inhib = inhibitors of human Apaf-1 apoptosome | O14727 | reconstituted apoptosome caspase-3 activity, DEVD-Rh110 fluorescence | inhibition, % at 20 µM | 330,000 compounds, 0.71% hits; active = inhibition of at least 40% at 20 µM;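 note: plate controls were DMSO wells for no effect and DEVD-CHO caspase inhibitor wells for full effect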
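Material: cell-free apoptosome with Apaf-1, procaspase-3 and caspase-9; Buffer or medium: Hepes pH 7.5 with detergent and BSA; Reagent: cytochrome c trigger plus (Z-DEVD)2-Rh110 caspase-3 substrate; Times: compound with Apaf-1, dATP, procaspase-3 30 min, then 50 min reaction, room temperature; Technique: Rh110 fluorescence intensity.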
GSTO1 counter = GSTO1 inhibition, counter-screen for RBBP9 inhibitors; inhibition, % at 5.96 µM; 300,000 compounds, 1.1% hits; AID 1974; recombinant GSTO1, activity-based probe fluorescence polarization; P78417;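 active = inhibition above the campaign mean inhibition plus 3 SD, cut at about 35% in these data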;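 note: 0% = GSTO1-1 with DMSO and 100% = wells lacking GSTO1-1 enzyme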
UBC13 polyUb = human UBC13 polyubiquitination inhibition. AID 485273. P61088. 330,000 compounds, 0.47% hits. inhibition, % at 20 µM. UBC13 polyubiquitin chain formation, TR-FRET; in the data active = inhibition above about 45%, passing the limit was not always enough; inconclusive = no clear call, values can overlap the other calls
UBC9 SUMO inh = inhibitors of human SUMOylation (UBC9); AID 2006; inhibition, % at 35 µM; HTRF SUMOylation assay, SAE1/SAE2 + UBC9, in vitro; 290,000 compounds, 0.36% hits; P63279; in the data active = inhibition above about 50%, passing the limit was not always enough; inconclusive = no clear call, values can overlap the other calls
PAD4 inh = PAD4 (human) enzyme inhibition | Q9UM07 | recombinant PAD4, RCA probe fluorescence polarization | inhibition, % at 6.36 µM | 330,000 compounds, 0.41% hits | AID 485272;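 active = percent inhibition above a cutoff equal to the mean of all tested compounds plus 3 SD, cut at about 15% in these data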;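 note: 0% = PAD4 with RCA probe and DMSO and 100% = probe without PAD4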
Rin1 Abl inh = inhibitors of human Rin1-Abl protein interaction | P00519+Q13671 | TR-FRET Rin1/Abl binding, biochemical | inhibition, % at 7.35 µM | 360,000 compounds, 0.4% hits | AID 588664; in the data active = inhibition above about 5%, passing the limit was not always enough
* hit, by the source's call; u = inconclusive; x = not tested or not shown. A selection: hits, their analogues and other compounds. The true share with any hit is near 2.2%.

SMILES | Apaf1 inhib | GSTO1 counter | UBC13 polyUb | UBC9 SUMO inh | PAD4 inh | Rin1 Abl inh
C#CCOCCOCCOCCNc1nc(N2CCN(C(=O)C([C@@H](C)O)n3cc([C@@H](N)CCCCN)nn3)CC2)nc(N2CCN(C(=O)[C@H](CCCCN)n3cc([C@@H](N)[C@H](C)CC)nn3)CC2)n1 (some centres undefined) | 30.0 | x | 104.3* | x | 4.0 | 2.0
CC1OC2(C)OC(=N)C1(C#N)C(C#N)(C#N)C2c1ccccc1 (centres undefined) | 9.9 | 9.7 | 6.2 | 11.4 | 25.1* | 0.5
COc1ccc(C(CNC(=O)C2CC(=O)N(Cc3ccccc3)C2)N2CCOCC2)cc1 (centres undefined) | -13.5 | x | -1.5 | x | -1.7 | 0.1
CCOC(=O)c1ccc(N/C=C\C(=O)c2cccc(OC)c2)cc1 | -12.9 | -2.8 | -22.1 | 9.9 | 0.5 | 4.3
Cc1cccc(N2CC(C(=O)Nc3ccccc3N3CCOCC3)CC2=O)c1C (centres undefined) | 7.3 | x | -9.0 | x | -3.4 | -0.1
CS(=O)c1nc(-c2ccc(Br)cc2)cc(-c2ccccc2)c1C#N (centres undefined) | 55.4* | -17.8 | 2.6 | 16.8 | 0.2 | -10.7
COc1ccc(O)c(N)c1 | 76.2* | x | -25.0 | u | x | x
Cc1ccc(F)c(CNC(=O)C2(C)CCCN2C(=O)C(C)C)c1F (centres undefined) | x | x | x | x | x | 4.4
CCOCCCNC(=O)c1cn(CC)c2ccc(S(=O)(=O)N3CCCC3)cc2c1=O | -9.3 | -3.0 | -7.1 | 3.3 | 6.3 | 1.0
CC(C)(C)C(=O)[C@@H]1[C@@H]2C(=O)N(c3ccc4c(c3)OCCO4)C(=O)[C@@H]2C2c3ccccc3C=CN21 (some centres undefined) | 61.6* | 22.5 | -20.7 | 7.8 | 5.0 | 0.1
O=c1[nH]cc(N=Cc2cc(Cl)cc(Cl)c2O)c(=O)[nH]1 | 13.1 | 42.2* | -17.1 | 56.7* | -9.4 | 4.0
Cc1cc(C(=O)CCl)c(C)n1-c1cccc(S(=O)(=O)N2CCOCC2)c1 | -2.3 | 94.0* | 0.1 | 10.8 | 1.4 | x
O=C(COC(=O)Cc1c(F)cccc1Cl)NC(=O)Nc1ccccc1F | 2.7 | x | 11.5 | x | -3.1 | 4.1
CNc1ccc(Br)cc(C(=O)/C=C/c2ccc(OC)cc2OC)c1=O | 21.9 | 36.1* | -17.8 | 25.9 | -5.6 | 5.0
COC(=O)c1c(NC(=O)CN2CCN(c3ccccc3Cl)CC2)sc(C)c1C | 15.9 | 36.6* | -1.9 | 17.4 | -1.1 | -0.8
CCOC(=O)c1sc2cc([N+](=O)[O-])cc(SCC(=O)OC)c2c1N | 8.3 | 35.8* | -71.8 | 28.1 | -7.4 | -7.2
CN1CCN(C(c2ccc(Cl)cc2)c2cc(Cl)c3cccnc3c2O)CC1 (centres undefined) | 27.7 | -16.4 | 9.0 | -5.9 | -0.7 | 2.7
Nc1ncnc2c1ncn2[C@@H]1O[C@H](C(=O)NS(=O)(=O)c2ccccc2[N+](=O)[O-])[C@@H](O)[C@H]1O | x | x | x | x | x | -0.6
O=C(CSc1nc2nc(-c3cccs3)cc(C(F)(F)F)c2c(=O)[nH]1)Nc1ccc(F)c(F)c1 | 14.5 | -54.5 | -17.0 | 55.5* | -3.5 | -0.5
O=C1c2ccccc2-c2nc3ccccc3cc21 | 0.5 | 0.4 | -12.0 | 14.8 | -6.2 | -1.7
COc1ccccc1Oc1c(C)oc2cc(OC(=O)c3ccco3)ccc2c1=O | 12.4 | 9.8 | 2.2 | 51.6* | 0.7 | -3.0
COc1ccc2c(CC(=O)N[C@@H](Cc3ccccc3)C(=O)O)cc(=O)oc2c1C | 7.6 | x | 11.1 | 3.1 | x | -0.2
CCOc1ccccc1Oc1c(C)oc2c(CN3CCN(CCO)CC3)c(O)ccc2c1=O | 5.2 | 11.8 | 16.5 | 43.8 | -2.5 | 4.8
